Measured values as given in ChEMBL document CHEMBL5365542, “Difluoromethyl-1,3,4-oxadiazoles Are Selective, Mechanism-Based, and Essentially Irreversible Inhibitors of Histone Deacetylase 6” (J Med Chem, 2023).
Calls of active or inactive are those of the source. The rule behind the calls is not given here.

Assays:
[1] = test system: T1, Histone deacetylase 6 (Danio rerio), F8W4B7 [H573A]; assay: Irreversible inhibition of Danio rerio HDAC6 H573A mutant catalytic domain 2 assessed as enzyme catalysed ring opening by measuring reduction in 2-(Benzylamino)pyrimidine-5-carbohydrazide formation at 100 uM incubated overnight by LC-MS analysis
T1 sequence (whole entry): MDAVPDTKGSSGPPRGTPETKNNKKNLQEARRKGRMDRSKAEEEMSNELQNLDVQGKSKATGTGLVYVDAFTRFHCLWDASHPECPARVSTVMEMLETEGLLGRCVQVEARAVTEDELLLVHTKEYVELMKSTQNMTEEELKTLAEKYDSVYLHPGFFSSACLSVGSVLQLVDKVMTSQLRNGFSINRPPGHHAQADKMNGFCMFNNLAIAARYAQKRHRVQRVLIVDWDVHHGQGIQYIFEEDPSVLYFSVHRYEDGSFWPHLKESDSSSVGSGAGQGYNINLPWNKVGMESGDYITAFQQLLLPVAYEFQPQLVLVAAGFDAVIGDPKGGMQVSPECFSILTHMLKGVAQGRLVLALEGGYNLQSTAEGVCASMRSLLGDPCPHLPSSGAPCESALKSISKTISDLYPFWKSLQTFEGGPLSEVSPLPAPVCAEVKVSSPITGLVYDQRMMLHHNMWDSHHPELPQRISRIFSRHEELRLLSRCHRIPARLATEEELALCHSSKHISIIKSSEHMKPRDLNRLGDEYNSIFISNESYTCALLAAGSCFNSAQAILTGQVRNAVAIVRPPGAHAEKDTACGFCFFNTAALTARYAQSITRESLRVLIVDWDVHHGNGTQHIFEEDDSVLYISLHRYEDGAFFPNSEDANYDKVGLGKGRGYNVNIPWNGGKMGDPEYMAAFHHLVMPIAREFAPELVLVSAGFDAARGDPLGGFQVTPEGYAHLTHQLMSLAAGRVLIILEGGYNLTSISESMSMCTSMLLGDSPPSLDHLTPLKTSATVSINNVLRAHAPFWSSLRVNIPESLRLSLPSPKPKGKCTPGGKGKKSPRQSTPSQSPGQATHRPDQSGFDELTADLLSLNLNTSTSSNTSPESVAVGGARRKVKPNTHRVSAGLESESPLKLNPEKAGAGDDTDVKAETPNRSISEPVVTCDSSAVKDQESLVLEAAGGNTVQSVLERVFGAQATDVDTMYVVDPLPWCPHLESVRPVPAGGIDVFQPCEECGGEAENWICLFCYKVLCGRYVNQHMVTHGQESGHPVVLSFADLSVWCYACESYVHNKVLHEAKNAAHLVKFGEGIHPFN
Outline: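 Zebrafish HDAC6 CD2 mutants were made by site-directed mutagenesis and expressed in BL21(DE3). Enzyme at 50 μM was incubated overnight with 100 μM inhibitor in 50 mM HEPES pH 7.5, 100 mM KCl, 1 mM TCEP, 5% glycerol; an enzyme-free control was included. Protein was methanol-precipitated and filtered, and products were analysed by C18 UPLC-MS with a 2-min gradient.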

[2] = molecular target: T2, Protein deacetylase HDAC6 (Homo sapiens) (UniProt Q9UBN7); assay: Irreversible inhibition of N-terminal GST tagged human recombinant HDAC6 (1 to 1215 residues) expressed in Sf9 insect cells using Z-Lys(Ac)-AMC as fluorogenic substrate at 6.5 uM preincubated for 1 hr followed by 100-fold dilution and substrate addition measured every 0.5 mins for 60 mins by microplate reader analysis
T2 sequence (whole entry): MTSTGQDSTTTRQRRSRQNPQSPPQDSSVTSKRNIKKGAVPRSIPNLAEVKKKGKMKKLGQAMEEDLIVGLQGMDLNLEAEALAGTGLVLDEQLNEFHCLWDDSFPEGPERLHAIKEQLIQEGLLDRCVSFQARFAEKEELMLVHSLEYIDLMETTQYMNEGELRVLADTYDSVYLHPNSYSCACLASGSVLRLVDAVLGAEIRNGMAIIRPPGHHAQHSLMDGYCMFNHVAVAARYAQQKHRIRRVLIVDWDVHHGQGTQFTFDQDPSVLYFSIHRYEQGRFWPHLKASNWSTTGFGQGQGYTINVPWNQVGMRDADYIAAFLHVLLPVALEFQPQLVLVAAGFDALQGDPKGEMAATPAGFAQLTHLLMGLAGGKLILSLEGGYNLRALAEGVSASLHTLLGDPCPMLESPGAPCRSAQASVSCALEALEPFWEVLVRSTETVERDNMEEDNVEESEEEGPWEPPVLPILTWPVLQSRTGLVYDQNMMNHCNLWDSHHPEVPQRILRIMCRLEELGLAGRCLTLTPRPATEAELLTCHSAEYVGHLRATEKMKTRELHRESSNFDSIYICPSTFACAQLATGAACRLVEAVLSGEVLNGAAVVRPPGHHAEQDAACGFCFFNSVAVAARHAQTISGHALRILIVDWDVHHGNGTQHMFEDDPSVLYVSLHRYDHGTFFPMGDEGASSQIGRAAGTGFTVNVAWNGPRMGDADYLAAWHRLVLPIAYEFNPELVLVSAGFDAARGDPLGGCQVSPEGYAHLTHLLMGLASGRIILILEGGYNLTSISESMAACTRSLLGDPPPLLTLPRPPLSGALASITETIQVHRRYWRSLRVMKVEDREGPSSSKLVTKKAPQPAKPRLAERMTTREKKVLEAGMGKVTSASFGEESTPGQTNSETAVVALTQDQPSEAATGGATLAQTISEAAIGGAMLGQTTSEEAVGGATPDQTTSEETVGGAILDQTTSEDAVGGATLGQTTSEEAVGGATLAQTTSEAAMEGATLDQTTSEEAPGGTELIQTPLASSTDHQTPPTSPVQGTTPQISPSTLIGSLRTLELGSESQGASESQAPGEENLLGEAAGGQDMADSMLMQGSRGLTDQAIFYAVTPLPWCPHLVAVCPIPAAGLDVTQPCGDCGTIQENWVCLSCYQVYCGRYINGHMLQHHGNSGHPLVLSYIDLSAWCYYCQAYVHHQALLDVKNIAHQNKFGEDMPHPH
Outline: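 It was then diluted 100-fold in buffer or in inhibitor at the original concentration. Finals were 220 pg/μL enzyme, 93 μM ZMAL and 20 ng/μL trypsin. AMC release was read every 0.5 min for 60 min at 37 °C; triplicates.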

[3] = molecular target: T2, Protein deacetylase HDAC6 (Homo sapiens); assay: Binding affinity to N-terminal GST tagged human recombinant HDAC6 (1 to 1215 residues) expressed in Sf9 insect cells using Z-Lys(Ac)-AMC as fluorogenic substrate assessed as single step slow binding mechanism by measuring linear relationship between Kobs and inhibitor concentration measured every 0.5 mins for 45 mins
Outline: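 Finals were 220 pg/μL enzyme, 93.0 μM ZMAL (5× KM; KM 19.27 μM) and 20 ng/μL trypsin. AMC read continuously (ex 360/em 460) at 37 °C. Curves fitted for kobs, then kobs vs [I] fitted; triplicates.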

Structure (SMILES)	inhibition [1]	inhibition [2]	Activity [3]
FC(F)c1nnc(-c2cnc(NCc3ccccc3)nc2)o1	Active		
FC(F)(F)c1nnc(-c2cnc(NCc3ccccc3)nc2)o1	Active	inactive	Active
